Molecular target: T1, Sphingomyelin phosphodiesterase 2 (Rattus norvegicus, UniProt Q9ET64)
T1 sequence (Q9ET64 whole entry): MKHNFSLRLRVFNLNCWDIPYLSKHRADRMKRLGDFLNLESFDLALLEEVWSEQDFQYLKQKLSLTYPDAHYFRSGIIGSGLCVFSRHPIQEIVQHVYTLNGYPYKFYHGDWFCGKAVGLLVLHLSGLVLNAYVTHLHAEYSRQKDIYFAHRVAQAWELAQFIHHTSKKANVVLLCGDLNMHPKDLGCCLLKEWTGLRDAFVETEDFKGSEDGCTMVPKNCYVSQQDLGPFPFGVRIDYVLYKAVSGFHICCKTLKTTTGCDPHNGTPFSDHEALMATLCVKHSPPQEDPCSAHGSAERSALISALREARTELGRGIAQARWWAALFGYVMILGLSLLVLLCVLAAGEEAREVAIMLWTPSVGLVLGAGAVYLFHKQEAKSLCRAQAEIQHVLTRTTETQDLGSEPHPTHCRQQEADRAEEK
Assay: Inhibitory concentration against the membrane neutral magnesium-dependent Sphingomyelinase (N-SMase) using rat brain microsomes as the enzyme source
In short: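 Rat brain microsomes served as the enzyme source and were incubated 25 min at 37 °C with 0.3mM ¹⁴C-labelled sphingomyelin in 100 mM Tris–HCl (pH 7.5), 20 mM MgCl₂ and 0.25% Triton X-100, across a range of inhibitor concentrations. Released radioactive phosphorylcholine was separated by chloroform/methanol (2/1) extraction and counted by scintillation in the aqueous phase. IC₅₀ was derived from these counts.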

IC50	SMILES
> 100 µM	CCCCCCCCCCCCC/C=C/[C@@H](O)[C@H](COC(=O)NCc1ccncc1)NC(=O)OC(C)(C)C
8.7 µM	CCCCCCCCCCCCC/C=C/[C@@H](O)[C@H](COC(=O)NCC[N+](C)(C)C)NC(=O)C(C)(C)C
4.1 µM	CCCCCCCCCCCCC/C=C/[C@@H](O)[C@H](COC(=O)NCCN(C)C)NC(=O)C(C)(C)C
77 µM	CCCCCCCCCCCCC/C=C/[C@@H](O)[C@H](COC(=O)NCCC(C)(C)C)NC(=O)C(C)(C)C
> 100 µM	CCCCCCCCCCCCC/C=C/[C@@H](O)[C@H](COC(=O)NCc1ccncc1)NC(=O)CCCCCCCCCCCCCCCCC
8.2 µM	CCCCCCCCCCCCC/C=C/[C@@H](O)[C@H](COC(=O)NCc1ccc(N(C)C)cc1)NC(=O)C(C)(C)C
4.9 µM	CCCCCCCCCCCCC/C=C/[C@@H](O)[C@H](COC(=O)NCCCN(C)C)NC(=O)C(C)(C)C
> 100 µM	CCCCCCCCCCCCC/C=C/[C@@H](O)[C@H](COC(=O)NCc1ccncc1)NC(C)=O
7.9 µM	CCCCCCCCCCCCC/C=C/[C@@H](O)[C@H](COC(=O)Nc1ccccn1)NC(=O)C(C)(C)C
1.8 µM	CCCCCCCCCCCCC/C=C/[C@@H](O)[C@H](COC(=O)NCc1ccncc1)NC(=O)C(C)C
18 µM	CCCCCCCCCCCCC/C=C/[C@@H](O)[C@H](COC(=O)NCCN(C(C)C)C(C)C)NC(=O)C(C)(C)C
5 µM	CCCCCCCCCCCCC/C=C/[C@@H](O)[C@H](COC(=O)NCc1ccccn1)NC(=O)C(C)(C)C
8.4 µM	CCCCCCCCCCCCC/C=C/[C@@H](O)[C@H](COC(=O)NCCc1ccccn1)NC(=O)C(C)(C)C
2.1 µM	CCCCCCCCCCCCC/C=C/[C@@H](O)[C@H](COC(=O)NCc1cccnc1)NC(=O)C(C)(C)C
31 µM	CCCCCCCCCCCCC/C=C/[C@@H](O)[C@H](COC(=O)CCCN(C)C)NC(=O)C(C)(C)C
> 100 µM	CCCCCCCCCCCCC/C=C/C(O)C(N)COC(=O)NCc1ccncc1 (single isomer, unassigned)
